71 compounds from ChEMBL document CHEMBL4513216, “Probing the Open Global Health Chemical Diversity Library for Multistage-Active Starting Points for Next-Generation Antimalarials” (ACS Infect Dis, 2020) can be followed below.

The series is described as follows: Toxicity liver stage against HepG2, at 10uM. The series is classed as cell-based. Also on record: test concentration 10 uM, cell line HepG2-A16-CD81EGFP. The note with it: human, HepG2-A16-CD81EGFP cells; read-out: INHIBITION
In outline: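 Uninfected HepG2-A16-CD81EGFP cells, 3 × 10^3 per well, 1536-well, plated on prespotted compound at 10 μM final, parasite-free screening media added to match infected plates; puromycin 10 μM positive, DMSO 0.5% negative; run in parallel with 48 h PbLuc assay at 37 °C, 5% CO2; viability by CellTiter-Glo luminescence, normalized to controls.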
`c1cc(-c2c[nH]c([C@@H]3COCCN3C3CCOCC3)n2)ccn1`: the cytotoxicity at 10 µM is -0.113%.

Take `CC(C)N1C[C@H](O)C[C@H]1c1nc(-c2ccc(OC(F)(F)F)cc2)no1`: the cytotoxicity at 10 µM is -3.72%.

For `CC(C)(C)CC(=O)NC[C@H]1OC[C@@H](NC2CCC(F)(F)CC2)[C@@H]1O`, the cytotoxicity at 10 µM is -1.23%.

With `CCC(CC)C(=O)N1CCN(Cc2cc(=O)c3ccccc3[nH]2)CC1`, the cytotoxicity at 10 µM is -9.55%.

As to `COCc1nnc(NC(=O)CN2C(=O)c3ccccc3NC2C(C)C)s1` (stereo unspecified), the cytotoxicity at 10 µM was -4.19%.

On to `CNc1c(NCc2ccco2)c(=O)c1=O`, for which the cytotoxicity at 10 µM was -10.6%.

Turning to `O=C(NCc1ccc2c(c1)OCO2)c1ccc(N2CCCCC2)nn1`, the cytotoxicity at 10 µM is -9.7%.

`CN1C(=O)CCCC12CCCN(C(=O)c1cc(F)cc(F)c1)C2` (stereo unspecified): the cytotoxicity at 10 µM was -1.54%.

Turning to `CCc1ccc(CN2CCc3[nH]nc(C(=O)N4CCNC(=O)C4)c3C2)o1`, the cytotoxicity at 10 µM was found to be 17.5%.

Turning to `Cc1noc(-c2ccc(-n3ncc(C(=O)O)c3C)nc2)n1`, the cytotoxicity at 10 µM came to 0.748%.

As for `CS(=O)(=O)NC[C@@H]1OC[C@H]2CN(C(=O)c3ccc[nH]3)CC[C@H]21`, the cytotoxicity at 10 µM is 0.253%.

In the case of `CCCc1nc(N2CCN(CC)CC2)c2c(n1)c(C)nn2CC`, the cytotoxicity at 10 µM was -9.41%.

Regarding `CN1CCCC1CCNC(=O)c1ccccc1-n1cnc(CN)c1` (stereo unspecified), the cytotoxicity at 10 µM worked out at 8.6%.

On to `CN(C)c1cc(C2CCCN2)ccn1` (stereo unspecified), for which the cytotoxicity at 10 µM was determined as 5.8%.

As for `COc1ncc(NCc2cccc(C#N)c2)cc1C(N)=O`, the cytotoxicity at 10 µM turned out to be 5.85%.

For `CCN(C(=O)CS(=O)(=O)c1cc(OC)c(OC)cc1C)C1CC1`, the cytotoxicity at 10 µM is -3.91%.

Take `O=C(Cc1cccnc1)NCCS(=O)(=O)c1ccccc1F`: the cytotoxicity at 10 µM was 6.72%.

In the case of `CCNC(=O)NC(C)c1nc(-c2ccc(Br)cc2)no1` (stereo unspecified), the cytotoxicity at 10 µM was determined as 14.7%.

Consider `CCc1csc(C2CCCN(C(=O)CCn3cc(C)cn3)C2)n1` (stereo unspecified), for which the cytotoxicity at 10 µM came to 1.82%.

In the case of `CC(C(=O)N(C)C)N1CCCN(C(=O)Oc2ccccc2)CC1` (stereo unspecified), the cytotoxicity at 10 µM was -0.37%.

For `O=C(CCCn1cncn1)N1CCCCC1c1nccs1` (stereo unspecified), the cytotoxicity at 10 µM came to 8.6%.

Regarding `CN(C(=O)CN1CCC(c2cc3ccccc3[nH]2)CC1)C1CC1`, the cytotoxicity at 10 µM worked out at 1.95%.

As to `CNS(=O)(=O)CC(=O)NC(C)Cc1ccccc1Br` (stereo unspecified), the cytotoxicity at 10 µM amounted to 13.7%.

For the compound `CCN(Cc1noc(C2CC2)n1)Cc1ccc(C#N)cc1F`, the cytotoxicity at 10 µM was -1.74%.

Turning to `CN(Cc1nccn1C)C(CO)c1cccc(Br)c1` (stereo unspecified), the cytotoxicity at 10 µM is -1.29%.

Consider `Cc1cnc(CCN(C)C(=O)c2cccc(N(C)C)c2)s1`, for which the cytotoxicity at 10 µM came out at 2.05%.

On to `COc1ccc(C(CO)NC(=O)Nc2cccnc2)cc1` (stereo unspecified), for which the cytotoxicity at 10 µM is -15.7%.

For the compound `Cc1ncc(CNC(=O)Nc2cc(C(F)(F)F)c[nH]c2=O)s1`, the cytotoxicity at 10 µM is -10.2%.

Consider `N#Cc1c(F)cccc1N1CCN(S(=O)(=O)c2cccs2)CC1`, for which the cytotoxicity at 10 µM is 14.2%.

For `CS(=O)(=O)c1ccc(CNCC2CCN(CCO)CC2)cc1`, the cytotoxicity at 10 µM was -18.8%.

For `O=C1CC(c2cccnc2)C2(CCN(C(=O)c3ccncc3)CC2)N1` (stereo unspecified), the cytotoxicity at 10 µM was -6.64%.

For the compound `Cn1cc(CN2C[C@@H]3[C@@H](C2)OCC(=O)N3Cc2ccncc2)cn1`, the cytotoxicity at 10 µM was -7.9%.

With `COCCCNc1nc(CNC(C)=O)cc(-c2ccco2)n1`, the cytotoxicity at 10 µM was -5.52%.

For the compound `CC(C)[C@H](NS(C)(=O)=O)C(=O)NCc1cc(-c2ccccc2)n[nH]1`, the cytotoxicity at 10 µM is -8.94%.

Take `CCC1(C(=O)O)CCCN(C(=O)c2ccc(N3CCN(C)CC3)cc2)C1` (stereo unspecified): the cytotoxicity at 10 µM is -2.35%.

With `CCN1CCN(C(=O)CCC2CCN(C(=O)CCSC)CC2)CC1`, the cytotoxicity at 10 µM was -1.56%.

As to `CCCC(=O)Nc1cccc(C(=O)N(C)CCCC2CCCO2)c1` (stereo unspecified), the cytotoxicity at 10 µM came out at 1.03%.

For the compound `COc1nccc(N2CCN(Cc3ccc(C)cc3)C(=O)C2)c1C#N`, the cytotoxicity at 10 µM was -16.5%.

For the compound `Clc1ccccc1C1(c2ccnc(-c3ncccn3)n2)CCNCC1`, the cytotoxicity at 10 µM was -6.28%.

Take `NC(=O)c1cccc(CC2CCN(C(=O)CCCN3CCOCC3)C2)c1` (stereo unspecified): the cytotoxicity at 10 µM is -11.3%.

As for `COCc1noc(-c2ccc(N(C)Cc3cc(C)no3)nc2)n1`, the cytotoxicity at 10 µM is -17.2%.

For `CN1CCC(c2ncc3c(n2)CCN(C(=O)CC2C=CCC2)C3)CC1` (stereo unspecified), the cytotoxicity at 10 µM came out at 1.68%.

Take `CC(C)OCCN1CCN(C(C)c2nc(C3CC3)no2)CC1` (stereo unspecified): the cytotoxicity at 10 µM is 2.07%.

Regarding `Cc1cnn(C2CCCN(C(=O)CCc3cscn3)C2)c1` (stereo unspecified), the cytotoxicity at 10 µM is -12.9%.

Regarding `CN1CCOC(CNCc2coc(-c3cccc(Cl)c3)n2)C1` (stereo unspecified), the cytotoxicity at 10 µM was -15.9%.

On to `Cc1cnn(C2CCCN(C(=O)Cc3n[nH]c4ccccc34)C2)c1` (stereo unspecified), for which the cytotoxicity at 10 µM was -6.8%.

For the compound `O=C(NCCN1CCCCCC1=O)c1ccc(=O)[nH]n1`, the cytotoxicity at 10 µM is -19.3%.

`NC(=O)NC(=O)CCN1CCN(c2nccs2)CC1`: the cytotoxicity at 10 µM is -33.6%.

On to `COc1ncccc1C(=O)N1CCC(Nc2ccc(C)nn2)CC1`, for which the cytotoxicity at 10 µM was -18.1%.

Turning to `O=C(CCNc1ncccn1)N1CCCN(c2nccs2)CC1`, the cytotoxicity at 10 µM is -14.3%.

Turning to `CC(Cn1cccn1)NCc1csc(Cc2ccccc2)n1` (stereo unspecified), the cytotoxicity at 10 µM is -8.15%.

Regarding `COc1cc(C(=O)N2CCCC(c3cc(C)[nH]n3)C2)cc(OC)c1C` (stereo unspecified), the cytotoxicity at 10 µM was -10.5%.

As to `Cc1ccc(OCCCC(=O)NC(C)c2nnc3n2CCC3)cc1` (stereo unspecified), the cytotoxicity at 10 µM is -15%.

For the compound `Cc1cnc(C(=O)NCc2cccnc2OC(C)C)cn1`, the cytotoxicity at 10 µM is -23.4%.

On to `O=C1COc2c(cccc2C(=O)N2CCCC2Cn2cccn2)N1` (stereo unspecified), for which the cytotoxicity at 10 µM is -4.47%.

As for `Cc1ccc(CC(=O)N2CCCC(c3cc(C)[nH]n3)C2)cn1` (stereo unspecified), the cytotoxicity at 10 µM is -7.2%.

As for `CCc1ncc(C(=O)N2CCCCC2Cn2cccn2)s1` (stereo unspecified), the cytotoxicity at 10 µM is -2.48%.

Consider `Cc1ncc2c(n1)CN(Cc1nc3ccccc3o1)CC2`, for which the cytotoxicity at 10 µM was -0.602%.

Regarding `CCc1nc(C2CCCN2C(=O)C2=COCC2)no1` (stereo unspecified), the cytotoxicity at 10 µM was 8.64%.

Take `CC(c1cccc(S(N)(=O)=O)c1)N(C)CCc1ccccc1` (stereo unspecified): the cytotoxicity at 10 µM was -12%.

In the case of `Cc1nc(CN2CCN(CC(=O)Nc3c(C)cccc3C)CC2)no1`, the cytotoxicity at 10 µM is -3.1%.

As to `CC(C)c1nnc2n1CCN(CC(=O)Nc1nncs1)C2`, the cytotoxicity at 10 µM is -4.02%.

Consider `Cc1cccc(-c2noc(C)c2C(=O)NC2CCCOC2)c1` (stereo unspecified), for which the cytotoxicity at 10 µM amounted to 5.2%.

As to `CC(C)NC(=O)[C@@]12CCO[C@@H]1CCN(Cc1ccc3c(c1)OCO3)C2`, the cytotoxicity at 10 µM is -1.34%.

Consider `CN(C)Cc1cc(=O)n2c(n1)CN(C(=O)Cc1ccsc1)CCC2`, for which the cytotoxicity at 10 µM was -4.43%.

On to `Cc1oncc1C(=O)N1CC[C@H]2[C@H](C[C@@H](CN(C)C)N2CC2CC2)C1`, for which the cytotoxicity at 10 µM came out at 2.84%.

For the compound `CCOCC1CN(S(=O)(=O)N(C)C)Cc2cnn(C)c21` (stereo unspecified), the cytotoxicity at 10 µM was -4.2%.

Turning to `O=C1CC(c2ccncc2)C2(CCN(C(=O)NC3CC3)CC2)N1` (stereo unspecified), the cytotoxicity at 10 µM is -3.46%.

As to `C[C@@H](N)C(=O)N1CC2(CCNCC2)c2cc(Cl)ccc21`, the cytotoxicity at 10 µM was -2.42%.

Turning to `c1cnc(N2CCO[C@@H]3CN(Cc4ccoc4)C[C@@H]3C2)nc1`, the cytotoxicity at 10 µM was -1.36%.

For `Cc1nc(C(C)n2cc3[nH]cccc-3c2=O)cs1` (stereo unspecified), the cytotoxicity at 10 µM is -3.13%.
